According to ChEMBL document CHEMBL1147591, “A novel class of apical sodium-dependent bile acid transporter inhibitors: the amphiphilic 4-oxo-1-phenyl-1,4-dihydroquinoline derivatives” (Bioorg Med Chem Lett, 2004):

Experiments:
[1] = test system: Ileal sodium/bile acid cotransporter (hamster); assay: Inhibition of ASBT as [3H]taurocholate uptake in hamster ileal ring at 30 ug/mL; conditions: Syrian hamster
[2] = test system: Cricetinae gen. sp.; assay: Evaluated for total non HDL- cholesterol in hamster at a dose of 0.3 mg/kg; type: functional
Method in brief: (§1)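 Chow-fed male Syrian golden hamsters dosed orally by gavage in 0.5% carboxymethylcellulose vehicle once daily in the evening for 14 consecutive days at 0.3, 1, 3, 10, 30 or 100 mg/kg/day. Chow and water were given freely and animals weighed daily. They were sacrificed the morning after the 14th dose. Serum was assayed for triglycerides, total cholesterol and lipoprotein cholesterol (VLDL+LDL, HDL).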

[3] = test system: Cricetinae gen. sp.; assay: Evaluated for total non HDL- cholesterol in hamster at a dose of 1.0 mg/kg; type: functional
Method in brief: as §1

[4] = test system: Cricetinae gen. sp.; assay: Evaluated for total non HDL- cholesterol in hamster at a dose of 100.0 mg/kg; type: functional
Method in brief: as §1

[5] = test system: Cricetinae gen. sp.; assay: Evaluated for total non HDL- cholesterol in hamster at a dose of 3.0 mg/kg; type: functional
Method in brief: as §1

[6] = test system: Cricetinae gen. sp.; assay: Evaluated for total non HDL- cholesterol in hamster at a dose of 30.0 mg/kg; type: functional
Method in brief: as §1

[7] = test system: Cricetinae gen. sp.; assay: Evaluated for total serum cholesterol in hamster at a dose of 10.0 mg/kg; type: functional, Cricetulus griseus
Method in brief: as §1

[8] = test system: Cricetinae gen. sp.; assay: Evaluated for total serum cholesterol in hamster at a dose of 100.0 mg/kg; type: functional, Cricetulus griseus
Method in brief: as §1

[9] = test system: Cricetinae gen. sp.; assay: Evaluated for total serum cholesterol in hamster at a dose of 3.0 mg/kg; type: functional, Cricetulus griseus
Method in brief: as §1

[10] = test system: Cricetinae gen. sp.; assay: Evaluated for total serum cholesterol in hamster at a dose of 30.0 mg/kg; type: functional
Method in brief: as §1

[11] = test system: Cricetinae gen. sp.; assay: Evaluated for total triglycerides in hamster at a dose of 0.3 mg/kg; type: functional, Cricetulus griseus
Method in brief: as §1

[12] = test system: Cricetinae gen. sp.; assay: Evaluated for total triglycerides in hamster at a dose of 1.0 mg/kg; type: functional, Cricetulus griseus
Method in brief: as §1

[13] = test system: Cricetinae gen. sp.; assay: Evaluated for total triglycerides in hamster at a dose of 10.0 mg/kg; type: functional, Cricetulus griseus
Method in brief: as §1

[14] = test system: Cricetinae gen. sp.; assay: Evaluated for total triglycerides in hamster at a dose of 3.0 mg/kg; type: functional, Cricetulus griseus
Method in brief: as §1

[15] = test system: Cricetinae gen. sp.; assay: Evaluated for total triglycerides in hamster at a dose of 30.0 mg/kg; type: functional, Cricetulus griseus
Method in brief: as §1

[16] = test system: Cricetinae gen. sp.; assay: Evaluated for total serum cholesterol in hamster at a dose of 0.3 mg/kg; type: functional
Method in brief: as §1

[17] = test system: Cricetinae gen. sp.; assay: Evaluated for total serum cholesterol in hamster at a dose of 1.0 mg/kg; type: functional, Cricetulus griseus
Method in brief: as §1

[18] = test system: Cricetinae gen. sp.; assay: Evaluated for total HDL-cholesterol in hamster at a dose of 100.0 mg/kg; type: functional
Method in brief: as §1

[19] = test system: Cricetinae gen. sp.; assay: Evaluated for total HDL-cholesterol in hamster at a dose of 3.0 mg/kg; type: functional
Method in brief: as §1

[20] = test system: Cricetinae gen. sp.; assay: Evaluated for total HDL-cholesterol in hamster at a dose of 30.0 mg/kg; type: functional
Method in brief: as §1

[21] = test system: Cricetinae gen. sp.; assay: Evaluated for total HDL-cholesterol in hamster at a dose of 0.3 mg/kg; type: functional
Method in brief: as §1

[22] = test system: Cricetinae gen. sp.; assay: Evaluated for total HDL-cholesterol in hamster at a dose of 1.0 mg/kg; type: functional
Method in brief: as §1

[23] = test system: Cricetinae gen. sp.; assay: Evaluated for total HDL-cholesterol in hamster at a dose of 10.0 mg/kg; type: functional
Method in brief: as §1

[24] = Ratio between total non HDL-cholesterol and HDL-cholesterol in hamster at a dose of 0.3 mg/kg; type: functional
Method in brief: (§2)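 Chow-fed male Syrian golden hamsters were dosed by oral gavage in 0.5% carboxymethylcellulose each evening for 14 consecutive days, with free access to chow and water. Animals were weighed daily and killed the morning after the 14th dose. Serum lipoprotein cholesterol profiles were measured, and the ratio of non-HDL (VLDL plus LDL) cholesterol to HDL-cholesterol was calculated.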

[25] = Ratio between total non HDL-cholesterol and HDL-cholesterol in hamster at a dose of 1.0 mg/kg; type: functional
Method in brief: as §2

[26] = Ratio between total non HDL-cholesterol and HDL-cholesterol in hamster at a dose of 10.0 mg/kg; type: functional
Method in brief: as §2

[27] = Ratio between total non HDL-cholesterol and HDL-cholesterol in hamster at a dose of 100.0 mg/kg; type: functional
Method in brief: as §2

[28] = Ratio between total non HDL-cholesterol and HDL-cholesterol in hamster at a dose of 3.0 mg/kg; type: functional
Method in brief: as §2

[29] = Ratio between total non HDL-cholesterol and HDL-cholesterol in hamster at a dose of 30.0 mg/kg; type: functional
Method in brief: as §2

[30] = test system: Mesocricetus auratus; assay: Evaluated for total triglycerides in hamster at a dose of 100.0 mg/kg
[31] = test system: Mesocricetus auratus; assay: Evaluated for total non HDL- cholesterol in hamster at a dose of 10.0 mg/kg

CCN(C(=O)c1cn(-c2cc(OC)cc(OCCCCCCCC[N+]34CCN(CC3)CC4)c2)c2cc(OC)ccc2c1=O)c1cc(F)cc(F)c1
inhibition at 30 µg/mL [1]: 83%

CCN(C(=O)c1cn(-c2cc(OC)cc(OCc3ccc(C[N+]45CCN(CC4)CC5)cc3)c2)c2cc(OC)ccc2c1=O)c1cc(F)cc(F)c1
inhibition at 30 µg/mL [1]: 71%

CCN(C(=O)c1cn(-c2cc(OC)cc(OC)c2)c2cc(OCCCCCCCC[N+]34CCN(CC3)CC4)ccc2c1=O)c1cc(F)cc(F)c1
inhibition at 30 µg/mL [1]: 94%

CCN(C(=O)c1cn(-c2cc(OC)cc(OC)c2)c2cc(OCc3ccc(C[N+]45CCN(CC4)CC5)cc3)ccc2c1=O)c1cc(F)cc(F)c1
inhibition at 30 µg/mL [1]: 71%

CCN(C(=O)c1cn(-c2cc(OC)cc(OC)c2)c2cc(OCCCC[N+]34CCN(CC3)CC4)ccc2c1=O)c1cc(F)cc(F)c1
inhibition at 30 µg/mL [1]: 24%

CCN(C(=O)c1cn(-c2cc(OC)cc(OC)c2)c2cc(OCCCCCCC[N+]34CCN(CC3)CC4)ccc2c1=O)c1cc(F)cc(F)c1.[Br-]
Non-HDL-C [2]: 75.7 mg/dL
Non-HDL-C [3]: 85.2 mg/dL
Non-HDL-C [4]: 57 mg/dL
Non-HDL-C [5]: 94.1 mg/dL
Non-HDL-C [6]: 78.9 mg/dL
TC [7]: 144.1 mg/dL
TC [8]: 118.9 mg/dL
TC [9]: 174.3 mg/dL
TC [10]: 142.8 mg/dL
TG [11]: 142.7 mg/dL
TG [12]: 249.3 mg/dL
TG [13]: 217.6 mg/dL
TG [14]: 270.8 mg/dL
TG [15]: 235 mg/dL
TC [16]: 157.4 mg/dL
TC [17]: 166.9 mg/dL
HDL-C [18]: 61.9 mg/dL
HDL-C [19]: 80.2 mg/dL
HDL-C [20]: 63.9 mg/dL
HDL-C [21]: 81.8 mg/dL
HDL-C [22]: 81.7 mg/dL
HDL-C [23]: 69.8 mg/dL
Ratio [24]: 0.9
Ratio [25]: 1.1
Ratio [26]: 1.1
Ratio [27]: 0.9
Ratio [28]: 1.2
Ratio [29]: 1.3
TG [30]: 217.7 mg/dL
Non-HDL-C [31]: 74.3 mg/dL
inhibition at 30 µg/mL [1]: 100%

CCN(C(=O)c1cn(-c2cc(OC)cc(OC)c2)c2cc(OC)ccc2c1=O)c1cc(F)cc(F)c1
inhibition at 30 µg/mL [1]: 64%

CCN(C(=O)c1cn(-c2ccc(OC)cc2)c2cc(OC)ccc2c1=O)c1cc(F)cc(F)c1
inhibition at 30 µg/mL [1]: 64%

CCN(C(=O)c1cn(-c2cc(OC)cc(OCCCCCC[N+]34CCN(CC3)CC4)c2)c2cc(OC)ccc2c1=O)c1cc(F)cc(F)c1
inhibition at 30 µg/mL [1]: 83%

CCN(C(=O)c1cn(-c2ccc(OCc3ccc(C[N+]45CCN(CC4)CC5)cc3)cc2)c2cc(OC)ccc2c1=O)c1cc(F)cc(F)c1
inhibition at 30 µg/mL [1]: 41%

CCN(C(=O)c1cn(-c2cc(OC)cc(OCCCCCCC[N+]34CCN(CC3)CC4)c2)c2cc(OC)ccc2c1=O)c1cc(F)cc(F)c1
inhibition at 30 µg/mL [1]: 86%

CCN(C(=O)c1cn(-c2cc(OC)cc(OC)c2)c2cc(OCCCCC[N+]34CCN(CC3)CC4)ccc2c1=O)c1cc(F)cc(F)c1
inhibition at 30 µg/mL [1]: 67%

CCN(C(=O)c1cn(-c2cc(OC)cc(OC)c2)c2cc(OCCCCCC[N+]34CCN(CC3)CC4)ccc2c1=O)c1cc(F)cc(F)c1
inhibition at 30 µg/mL [1]: 88%
